Data as given in ChEMBL document CHEMBL4020840, “Synthesis and Biological Evaluation of Selenium-Containing 4-Anilinoquinazoline Derivatives as Novel Antimitotic Agents” (J Med Chem, 2018).

How the values were obtained:
[1] = Inhibition of porcine brain tubulin polymerization measured every 60 secs for 90 mins by DAPI staining based fluorescence assay; design: species or system Sus scrofa
Method in brief: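 Purified tubulin was tested in a kit assay. Final buffer: 80 mM PIPES sesquisodium (pH 6.9), 2.0 mM MgCl₂, 0.5 mM EGTA, 1 mM GTP, 10.2% glycerol. Compound (0.1–10 μM) was prewarmed at 37 °C for 1 min before tubulin was added. DAPI reporter fluorescence (ex 340 / em 410 nm) was read every 60 s for 90 min. Area under the curve gave percent inhibition versus control and the IC50.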

[2] = Selectivity index, ratio of IC50 for human LO2 cells to IC50 for human A549 cells; type: functional
Method in brief: (§1)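 MTT assay in normal cells and A549: seeding at 5 × 10³ cells/well for 24 h, 48 h compound exposure, then 5 mg/mL MTT for 4 h, DMSO solubilisation and absorbance at 570 nm. IC50 values came from dose–response curves of at least three independent experiments. Selectivity ratio = IC50 in normal cells / IC50 in A549.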

A549 [3] = test: Induction of apoptosis in human A549 cells assessed as early apoptotic cells at 4 nM after 48 hrs by Annexin V-FITC/propidium iodide staining based flow cytometry (reference value: 1.48%); type: functional
HepG2 = test: Growth inhibition of human HepG2 cells after 48 hrs by MTT assay; type: functional, cell-based; conditions: HepG2, 48 h
Method in brief: (§2)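 MTT assay: log-phase cells plated at 5 × 10³/well for 24 h, then exposed to a range of test concentrations for 48 h. MTT (5 mg/mL) added for 4 h, formazan dissolved in DMSO, absorbance read at 570 nm. IC50 is the concentration giving 50% growth inhibition, from dose-response curves; at least three independent experiments, mean ± SE.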

MDA-MB-231 = test: Growth inhibition of human MDA-MB-231 cells after 48 hrs by MTT assay; type: functional, cell-based; conditions: MDA-MB-231, 48 h; method in brief: as §2
A549 [4] = test: Induction of apoptosis in human A549 cells assessed as late apoptotic cells at 2 nM after 48 hrs by Annexin V-FITC/propidium iodide staining based flow cytometry (reference value: 0.03%); type: functional
A549 [5] = test: Induction of apoptosis in human A549 cells assessed as necrotic cells at 2 nM after 48 hrs by Annexin V-FITC/propidium iodide staining based flow cytometry relative to control; type: functional
A549 [6] = test: Induction of mitochondrial membrane disruption in human A549 cells assessed as cells with mitochondrial membrane potential loss at 8 nM after 48 hrs by JC1 staining based flow cytometry (reference value: 0.82%); type: functional
A549/CDDP = test: Growth inhibition of human A549/CDDP cells after 48 hrs by MTT assay; type: functional, cell-based; method in brief: as §2
[7] = Selectivity index, ratio of IC50 for human BJ cells to IC50 for human A549 cells; type: functional; method in brief: as §1
A549 [8] = test: Induction of apoptosis in human A549 cells assessed as live cells at 4 nM after 48 hrs by Annexin V-FITC/propidium iodide staining based flow cytometry (reference value: 98.49%); type: functional
A549 [9] = test: Induction of mitochondrial membrane disruption in human A549 cells assessed as cells with intact mitochondrial membrane at 2 nM after 48 hrs by JC1 staining based flow cytometry (reference value: 99.13%); type: functional
A549 [10] = test: Induction of apoptosis in human A549 cells assessed as late apoptotic cells at 2 nM after 24 hrs by Annexin V-FITC/propidium iodide staining based flow cytometry (reference value: 0.08%); type: functional
A549 [11] = test: Induction of apoptosis in human A549 cells assessed as necrotic cells at 2 nM after 24 hrs by Annexin V-FITC/propidium iodide staining based flow cytometry (reference value: 0.10%); type: functional
[12] = Growth inhibition of human HepG2/DOX cells after 48 hrs by MTT assay; type: functional, cell-based; method in brief: as §2
A549 [13] = test: Induction of mitochondrial membrane disruption in human A549 cells assessed as cells with intact mitochondrial membrane at 8 nM after 48 hrs by JC1 staining based flow cytometry (reference value: 99.13%); type: functional
A549 [14] = test: Induction of mitochondrial membrane disruption in human A549 cells assessed as cells with mitochondrial membrane potential loss at 2 nM after 48 hrs by JC1 staining based flow cytometry (reference value: 0.82%); type: functional
A549 [15] = test: Induction of mitochondrial membrane disruption in human A549 cells assessed as cells with mitochondrial membrane potential loss at 4 nM after 48 hrs by JC1 staining based flow cytometry (reference value: 0.82%); type: functional
A549 [16] = test: Induction of apoptosis in human A549 cells assessed as live cells at 2 nM after 48 hrs by Annexin V-FITC/propidium iodide staining based flow cytometry (reference value: 98.49%); type: functional
A549 [17] = test: Induction of apoptosis in human A549 cells assessed as early apoptotic cells at 4 nM after 24 hrs by Annexin V-FITC/propidium iodide staining based flow cytometry (reference value: 0.98%); type: functional
A549 [18] = test: Induction of apoptosis in human A549 cells assessed as necrotic cells at 4 nM after 48 hrs by Annexin V-FITC/propidium iodide staining based flow cytometry relative to control; type: functional
[19] = Selectivity index, ratio of IC50 for HLF to IC50 for human A549 cells; method in brief: as §1
LoVo = test: Growth inhibition of human LoVo cells after 48 hrs by MTT assay; type: functional, cell-based; method in brief: as §2
A549 [20] = test: Cell cycle arrest in human A549 cells assessed as accumulation at G2/M phase at 4 nM after 12 hrs by propidium iodide staining based flow cytometry (reference value: 10.13%); type: functional
Method in brief: (§3)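 A549 seeded in six-well plates at 3 × 10⁵ cells/well and treated for 12 or 24 h; vehicle 0.01% DMSO. Cells fixed overnight in ice-cold 70% ethanol, treated with RNase A at 37 °C for 30 min, then stained with PI at 4 °C for 30 min. About 10 000 events acquired by flow cytometry at 488 nm; three experiments.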

A549 [21] = test: Cell cycle arrest in human A549 cells assessed as accumulation at G2/M phase at 4 nM after 24 hrs by propidium iodide staining based flow cytometry (reference value: 10.13%); type: functional; method in brief: as §3
MGC-803 = test: Antiproliferative activity against human MGC803 cells after 48 hrs by MTT assay; type: functional, cell-based; conditions: MGC-803, 48 h; method in brief: as §2
[22] = Antiproliferative activity against HLF after 48 hrs by MTT assay; type: cell-based; conditions: Homo sapiens; method in brief: as §2
HeLa = test: Antiproliferative activity against human HeLa cells after 48 hrs by MTT assay; type: functional, cell-based; method in brief: as §2
A549 [23] = test: Induction of apoptosis in human A549 cells assessed as late apoptotic cells at 4 nM after 48 hrs by Annexin V-FITC/propidium iodide staining based flow cytometry (reference value: 0.03%); type: functional
A549 [24] = test: Induction of mitochondrial membrane disruption in human A549 cells assessed as cells with intact mitochondrial membrane at 4 nM after 48 hrs by JC1 staining based flow cytometry (reference value: 99.13%); type: functional
[25] = Resistance factor, ratio of IC50 for human A549/CDDP cells to IC50 for human A549 cells; type: functional
Method in brief: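 MTT assay: log-phase cells were seeded at 5 × 10³/well for 24 h, then exposed to a concentration series for 48 h. MTT (5 mg/mL) was added for 4 h, formazan was dissolved in DMSO, and A570 was read. IC50 values came from dose–response curves of at least three independent experiments. Resistance factor = IC50 in the resistant line / IC50 in the parental sensitive line.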

C[Se]c1ccc(N(C)c2nc(C)nc3ccccc23)cc1
IC50 [1]: 1890 nM
Ratio IC50 [2]: 9.5
Activity (A549 [3]): 54.14%
IC50 (HepG2): 4 nM
IC50 (MDA-MB-231): 4 nM
Activity (A549 [4]): 20.5%
Activity (A549 [5]): 3.19%
Activity (A549 [6]): 63.13%
IC50 (A549/CDDP): 9 nM
Ratio IC50 [7]: 9.5
Activity (A549 [8]): 10.31%
Activity (A549 [9]): 83.86%
Activity (A549 [10]): 3.82%
Activity (A549 [11]): 0.9%
IC50 [12]: 8 nM
Activity (A549 [13]): 36.52%
Activity (A549 [14]): 15.85%
Activity (A549 [15]): 42.83%
Activity (A549 [16]): 49.81%
Activity (A549 [17]): 26.51%
Activity (A549 [18]): 6.8%
Ratio IC50 [19]: 10
IC50 (LoVo): 9 nM
Activity (A549 [20]): 67.1%
Activity (A549 [21]): 87.16%
IC50 (MGC-803): 7 nM
IC50 [22]: 20 nM
IC50 (HeLa): 3 nM
Activity (A549 [23]): 28.75%
Activity (A549 [24]): 56.98%
Ratio IC50 [25]: 4.09
